Data from publication PMC2494688 (Diabetes, 2008).

Experiments:
human GPR40 = human GPR40 (Homo sapiens, UniProt O14842); assay type: cell-based; settings: CHO cells, in words
Outline: (§1)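 GPR40 stably expressed in CHO cells carrying NFAT β-lactamase, seeded 1 day before. Test compound in DMSO, diluted in assay buffer, added as a 5× solution. Calcium signal read on FLIPR from 10 s before addition. EC50 taken from concentration–response curves.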

mouse GPR40 = mouse GPR40 (Mus musculus, UniProt Q76JU9); assay type: cell-based; settings: CHO cells, in words
Outline: as §1

[1] = system: islets from wild-type mice; assay: Static GDIS assay, 1-h incubation, wild-type islets; assay type: cell-based, mouse; settings: 200 μmol/l, 16 mmol/l glucose, n = 6
Outline: (§2)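 Islets isolated by collagenase digestion and Ficoll gradient, cultured overnight in RPMI-1640 with 11 mmol/l glucose. Preincubated 30 min in KRB (0.2% BSA) with 2 mmol/l glucose. One islet/well incubated 60 min at 2 or 16 mmol/l glucose, ± 200 μmol/l oleate or palmitate or 10 μmol/l test compound; DMSO vehicle. Insulin by ultrasensitive rat insulin ELISA. Two experiments, six replicates in total. Wild-type islets also tested across a compound concentration series at 16 mmol/l glucose (three experiments).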

[2] = system: islets from GPR40−/− mice; assay: Static GDIS assay, 1-h incubation, GPR40−/− islets; assay type: cell-based, mouse; settings: 200 μmol/l, 16 mmol/l glucose, n = 6, P > 0.05
Outline: as §2

wild-type C57BL/6 mice = assay: IPGTT in wild-type lean mice; assay type: in vivo, mouse; settings: 0.0025 mg/kg, positive control
Outline: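 Lean male C57BL/6N mice fasted 5–6 h, dosed orally with compound (1–100 mg/kg) or 0.25% methylcellulose vehicle (10 ml/kg) 60 min before 2 g/kg i.p. dextrose. Tail glucose sampled to 60 min. Percent inhibition derived from the 0–60 min AUC minus the vehicle/water group AUC. Plasma compound measured by LC-MS/MS at 60 min of IPGTT (2 h post-dose).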

Chain of human GPR40 (O14842 whole entry): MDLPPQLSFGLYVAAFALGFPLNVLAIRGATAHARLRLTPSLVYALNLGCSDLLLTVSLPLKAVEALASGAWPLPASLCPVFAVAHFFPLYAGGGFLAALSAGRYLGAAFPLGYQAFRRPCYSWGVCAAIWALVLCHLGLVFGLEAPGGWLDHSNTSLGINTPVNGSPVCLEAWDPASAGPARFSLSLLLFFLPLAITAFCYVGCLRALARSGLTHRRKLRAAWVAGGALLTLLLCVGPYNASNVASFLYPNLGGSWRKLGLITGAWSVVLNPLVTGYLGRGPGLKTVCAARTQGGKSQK
Chain of mouse GPR40 (Q76JU9 whole entry): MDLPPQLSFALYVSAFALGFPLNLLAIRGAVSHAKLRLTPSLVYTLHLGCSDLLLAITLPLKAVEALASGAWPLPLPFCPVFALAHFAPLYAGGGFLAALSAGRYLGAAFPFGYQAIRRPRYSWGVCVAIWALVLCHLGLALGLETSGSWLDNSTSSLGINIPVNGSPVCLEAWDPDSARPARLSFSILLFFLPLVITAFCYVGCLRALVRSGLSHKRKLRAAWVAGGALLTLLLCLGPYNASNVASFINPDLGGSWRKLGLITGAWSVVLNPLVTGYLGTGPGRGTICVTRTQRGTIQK

Compound | Activation of human GPR40 receptor (human GPR40) | Activation of mouse GPR40 receptor (mouse GPR40) | Promotion of glucose-dependent insulin secretion [1] [fold] | Promotion of glucose-dependent insulin secretion [2] [fold] | Effect on glucose excursion during IPGTT (wild-type C57BL/6 mice)
CCCCCCCC/C=C\CCCCCCCC(=O)O [oleic C18:1, oleic acid] |  |  | 1.9 ± 0.4 | 1.2 ± 0.3 | 
CCCCCCCCCCCCCCCC(=O)O [palmitate, palmitic acid] |  |  | 2.4 ± 0.3 | 1.8 ± 0.5 | 
exendin-4: glucagon-like peptide 1 mimetic, positive control |  |  |  |  | completely prevented any glucose excursion

Second part, led by results:

Activation of human GPR40 receptor (human GPR40) | Activation of mouse GPR40 receptor (mouse GPR40) | Compound | Promotion of glucose-dependent insulin secretion [1] [fold] | Promotion of glucose-dependent insulin secretion [2] [fold] | Effect on glucose excursion during IPGTT (wild-type C57BL/6 mice)
minimal activation | minimal activation | CCCC(=O)O [butyric C4:0] |  |  | 
minimal activation | minimal activation | CCCCC(=O)O [pentanoic C5:0, pentanoic acid] |  |  | 
minimal activation | minimal activation | CCC(=O)O [propionic C3:0] |  |  | 
